# Diaph inh CS: diaphorase inhibitors and chemical oxidizers, primary screen, counter-screen for diaphorase-coupled primary assays, biochemical, uHTS, resorufin fluorescence. inhibition, % at 20 µM. 190,000 tested, 0.69% active. diaphorase resazurin-to-resorufin fluorescence, NADH, 16 min; bacterial (C. kluyveri) enzyme, not human. AID 1217, 2008;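 active = primary screen inhibition at 20 µM above a set limit, cut at about 50% in these data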
#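 System: Diaphorase enzyme from Clostridium kluyveri | Amount: Enzyme working solution with 0.14 U/mL diaphorase | Benchmarks: No-NADH positive control and DMSO neutral control | Signal: Fluorescence of resorufin formed from resazurin, Ex 544/Em 590 nm | Schedule: 16-min room-temperature incubation before reading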
# Lmaj promast: Leishmania major promastigote growth inhibition, primary screen; AID 1063, 2008; 200,000 tested, 9% active; inhibition, % at 10 µM; Leishmania major promastigotes, resazurin fluorescence viability;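 also: promastigotes grown with compound for 44 hours at 28 °C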
# Diaph act CS: compounds boosting diaphorase resazurin reduction – biochemical, uHTS, resorufin fluorescence, counter-screen for diaphorase-coupled primary assays, primary screen. Diaphorase/resazurin coupled assay, 16 min; hits give high values; 1 = vehicle wells, 0 = NADH-free wells. activation factor at 20 µM. 190,000 tested, 0.005% active;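 active = diaphorase activity raised at least twofold by the compound at 20 µM; inactive = activation factor below 2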
#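 Material: bacterial diaphorase enzyme (C. kluyveri); amount: enzyme 0.07 U/mL final; reagent: NADH substrate 0.114 mM plus resazurin dye 0.1 mM, final; doses: single compound dose of 20 µM, 1% DMSO final; timing: 16 min enzyme reaction, ambient temperature; measured by: fluorescence of resorufin, 544 nm excitation, 590 nm emission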
# G6PDH CS: L. mesenteroides G6PDH inhibitors, counter-screen for G6PDH-coupled screening assays, biochemical, Leuconostoc mesenteroides enzyme | glucose-6-phosphate dehydrogenase [Leuconostoc mesenteroides] | Purified L. mesenteroides G6PDH, diaphorase/resazurin coupled fluorescence, 45 min | inhibition, % at 5 µM | 200,000 tested, 0.12% active
# WT yeast gro inh: growth inhibition of WT strain, primary screen, mitochondrial fusion inhibitor project, WT and mutant strains, chemical genetic; mitochondrial fusion phenotypic screen; AID 1362, 2008; 190,000 tested, 2.1% active; inhibition, % at 10 µM; in the data active = inhibition above about 58%; tested in S. cerevisiae
# Numbers stand for hits; – = inactive; · = no result given. A selection: hits, their analogues and other compounds. The true share with any hit is near 11%. Rule as the data show it, unless noted: active = inhibition above about 50%; inactive = the rest.
SMILES,Diaph inh CS,Lmaj promast,Diaph act CS,G6PDH CS,WT yeast gro inh
CCOc1cc(/C=C2/C(=O)N(c3ccccc3)N=C2C)ccc1OC(=O)c1ccco1,–,–,–,–,–
Cc1ccc(NCC(=O)c2ccccc2)cc1Cl,–,–,–,–,–
CC(C)(C)NC(=O)NC(=O)COC(=O)CNS(=O)(=O)/C=C/c1ccccc1,–,–,–,–,–
N#Cc1ccc(CN2CCN(C(=O)c3ccccc3)CC2)c(Cl)c1,–,–,–,–,–
Cc1ccc(C)c2c1cc(C)c1nnc(SCC(=O)NCc3ccc4c(c3)OCO4)n12,–,70.3,–,–,–
Nc1ccc(C(=O)N/N=C\c2cc(N=Nc3cccc4ccccc34)ccc2O)cc1,–,98.8,–,–,–
O=C(CCc1nnc(CCCc2ccccc2)o1)NCCc1ccccc1,–,–,–,–,–
CCn1c(=O)c([N+](=O)[O-])c(NCCc2ccccc2)c2ccccc21,–,100.2,–,–,–
Cc1[nH]n2c(=O)c3c(nc2c1-c1cccc2ccccc12)CCC3,–,–,–,–,–
COC(=O)COc1ccc(C)cc1-n1nc2ccccc2n1,–,–,–,–,74
CCOC(=O)C1(CCc2ccccc2)CCN(Cc2nccn2CC)CC1,–,–,–,–,–
CC1CCCN(C(=O)c2ccc3c(c2NCCO)C(=O)c2ccccc2C3=O)C1 (centres undefined),–,91,–,–,–
CC[n+]1ccccc1/C=C/Nc1ccccc1,–,–,–,–,–
COc1ccc(O)c(CNn2c(-c3ccc(Br)cc3)nc3ccccc3c2=O)c1,–,–,–,–,–
CC1(C)C(c2ccccc2)=[N+]([O-])CN1O,–,–,–,–,–
O=C(c1ccc([N+](=O)[O-])s1)N1CCc2ccccc2C1,–,94.2,–,–,–
N#Cc1c(Sc2ncc(C(F)(F)F)cc2Cl)nsc1C/C=N\OCc1ccccc1Br,–,–,–,–,–
COc1ccc2c(c1)CC/C(=C\Nc1ccc3c(c1)OCO3)C2=O,81.6,–,–,59.2,·
C=CCN(CC=C)CCCOc1ccc(Br)cc1Cl,–,51,–,–,–
COCCCNC(=O)c1ccc(N2CCCC2)c(NS(=O)(=O)c2ccc(C)cc2)c1,–,–,–,–,–
O=C1NCCCC2c3c(cc(Br)c(O)c3Br)OC12N1CCOCC1 (centres undefined),–,–,–,–,–
CC(=O)c1cccc(NC(=O)CSCc2ccccc2)c1,–,–,–,–,–
O=C(NCC(=O)N(c1ccccc1)C(C(=O)NCC1CCCO1)c1ccccc1)c1ccco1 (centres undefined),–,–,–,–,–
Cc1ccc(C(=O)/C=C/c2ccc(Br)cc2)o1,–,78.9,–,–,–
Cc1nc(C(F)(F)F)c(C(=O)N/N=C(\N)c2ccccn2)s1,–,96,–,–,–
SMILES,Diaph inh CS,Lmaj promast,Diaph act CS,G6PDH CS,WT yeast gro inh
Clc1cccc(-c2nc(NCc3cccnc3)c3ccccc3n2)c1,–,86.5,–,–,–
Oc1ccc(/C=N/Nc2cc(N3CCOCC3)nc(N3CCOCC3)n2)cc1O,64,–,–,–,–
Cc1ncc([N+](=O)[O-])n1CC(=O)NC1CCCCC1,–,82.5,–,–,–
COc1ccc(NC(=S)NC2CCN(Cc3ccccc3)CC2)cc1OC,–,–,–,–,–
COc1cc(CN(C)C)cc(C=O)c1O,–,–,–,–,–
O=C(NCCN1C(=O)S/C(=C/c2ccccc2)C1=O)C1CCCN1C(=O)c1cccs1 (centres undefined),–,–,–,–,–
COC(=O)NCC(c1cccnc1)N1CCN(c2ccccc2F)CC1 (centres undefined),–,56.4,–,–,–
Cc1ccc(NC(=O)c2ccccc2OCc2ccc([N+](=O)[O-])cc2)nc1,–,–,–,–,–
Cc1ccc(Cl)cc1N1CCN(C(=O)CN(C2CCCCC2)S(C)(=O)=O)CC1,–,–,–,–,–
O=[N+]([O-])c1cccc(N/N=C/c2cc([N+](=O)[O-])ccc2O)c1,–,–,–,–,–
COc1ccc(N(C(=O)CCl)C(C(=O)NCCc2ccccc2)c2cccs2)cc1Cl (centres undefined),–,100,–,–,–
Fc1ccc(-n2nnnc2-c2cnc(-c3cccs3)nc2C(F)(F)F)cc1,–,–,–,–,–
COC(=O)c1cc(Br)ccc1-c1ccc(/C=N/n2nnnc2N)o1,–,–,–,–,–
O=C(N/C(=C/c1cn(-c2ccccc2)nc1-c1ccccc1)C(=O)N1CCOCC1)c1ccc(Cl)cc1Cl,–,–,–,–,–
Cc1ccc(C)c(NC(=S)NCCc2ccc(F)cc2)c1,–,–,–,–,69
CCCC(=O)NC(c1ccccc1OC)c1ccc2cccnc2c1O (centres undefined),–,100.2,–,–,–
CC1CCN(S(=O)(=O)c2ccc(S(=O)(=O)N3CCCN(Cc4ccccc4)C3)cc2)CC1,·,86,·,·,·
COc1ccc(OC)c(S(=O)(=O)N2CCC(C(=O)Nc3cccc(C(F)(F)F)c3)CC2)c1,–,91,–,–,–
Cc1ccc(C)c(C(=O)CN2C3=NCCCN3c3ccccc32)c1,–,77.9,–,–,–
CC(C1CCN(Cc2cn(C)nc2-c2cccc(Cl)c2)CC1)N1CCOCC1 (centres undefined),–,69.3,–,–,–
CCCN(C(=O)c1cccs1)c1nnc(-c2ccncc2)s1,–,–,–,–,–
O=c1[nH]c2ccccc2nc1/C=C/c1ccc(Cl)cc1,–,–,–,–,–
C=CC[n+]1ccc2ccccc2c1C,–,–,–,–,–
CC1(C)C(N(O)C(=O)Nc2ccc(Cl)cc2)N(c2ccc(Cl)cc2)C(=O)N1CC(=O)NN (centres undefined),–,100,–,–,–
CCN1CCN(c2ncc3c(n2)CC(c2ccc(OC)c(OC)c2)CC3=O)CC1 (centres undefined),–,99.3,–,–,–
CCOc1ccc(-n2nnc3c(=O)n(CC(=O)N4CCCc5ccccc54)cnc32)cc1,–,55,–,–,–
CCc1ccc2c(c1)C(c1ccc([N+](=O)[O-])cc1)=NNC(c1ccc(C)cc1)=N2,–,85,–,–,–
O=C(CSc1ccc(Cl)cc1)N1CCN(c2ncc(C(F)(F)F)cc2Cl)CC1,–,–,–,–,–
CNC(=O)c1ccsc1NC(=O)c1ccc2c(c1)CCCC2,–,–,–,–,71.8

# Screening data deposited in PubChem by several laboratories.
